The values below come from ChEMBL document CHEMBL3997853, “2-Aminopyrimidine Derivatives as New Selective Fibroblast Growth Factor Receptor 4 (FGFR4) Inhibitors” (ACS Med Chem Lett, 2017).

Series [1] concerns the target Fibroblast growth factor receptor 3 (Homo sapiens, UniProt P22607). Put plainly: Inhibition of His-tagged cytoplasmic recombinant human FGFR3 (399 to 806 residues) expressed in baculovirus expression system using Tyr 4 peptide as substrate incubated for 1 hr by FRET-based Z'-Lyte assay.
For series [2], the target named is Fibroblast growth factor receptor 2 (Homo sapiens, UniProt P21802). Put plainly: Inhibition of His-tagged cytoplasmic recombinant human FGFR2 (403 to 822 residues) expressed in baculovirus expression system using Tyr 4 peptide as substrate incubated for 1 hr by FRET-based Z'-Lyte assay.
Sequence of Fibroblast growth factor receptor 2 (P21802 whole entry, the tested form may be a part): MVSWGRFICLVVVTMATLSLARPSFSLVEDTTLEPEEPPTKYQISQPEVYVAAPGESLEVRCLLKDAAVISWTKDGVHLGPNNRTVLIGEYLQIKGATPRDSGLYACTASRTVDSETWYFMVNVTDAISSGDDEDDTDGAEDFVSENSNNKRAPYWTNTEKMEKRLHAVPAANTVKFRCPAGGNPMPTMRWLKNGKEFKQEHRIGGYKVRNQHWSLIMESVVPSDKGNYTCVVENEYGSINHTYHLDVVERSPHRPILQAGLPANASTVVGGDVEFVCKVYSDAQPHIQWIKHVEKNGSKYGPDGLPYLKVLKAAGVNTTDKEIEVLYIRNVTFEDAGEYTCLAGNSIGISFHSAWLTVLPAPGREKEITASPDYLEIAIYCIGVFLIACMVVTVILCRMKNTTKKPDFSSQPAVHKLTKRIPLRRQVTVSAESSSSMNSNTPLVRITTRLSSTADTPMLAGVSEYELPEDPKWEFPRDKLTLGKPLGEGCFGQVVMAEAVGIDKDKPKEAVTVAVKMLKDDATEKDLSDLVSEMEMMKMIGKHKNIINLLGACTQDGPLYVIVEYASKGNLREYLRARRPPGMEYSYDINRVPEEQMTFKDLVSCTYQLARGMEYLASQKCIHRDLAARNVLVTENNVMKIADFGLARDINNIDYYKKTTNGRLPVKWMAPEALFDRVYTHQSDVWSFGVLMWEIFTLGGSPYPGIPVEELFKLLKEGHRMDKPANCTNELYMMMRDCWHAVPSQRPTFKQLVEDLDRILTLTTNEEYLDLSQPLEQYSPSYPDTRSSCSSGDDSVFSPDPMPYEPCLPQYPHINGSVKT
Series [3] deals with Fibroblast growth factor receptor 1 (Homo sapiens, UniProt P11362). Put plainly: Inhibition of His-tagged cytoplasmic recombinant human FGFR1 (308 to 731 residues) expressed in baculovirus expression system using Tyr 4 peptide as substrate incubated for 1 hr by FRET-based Z'-Lyte assay.
Sequence of Fibroblast growth factor receptor 1 (P11362 whole entry, the tested form may be a part): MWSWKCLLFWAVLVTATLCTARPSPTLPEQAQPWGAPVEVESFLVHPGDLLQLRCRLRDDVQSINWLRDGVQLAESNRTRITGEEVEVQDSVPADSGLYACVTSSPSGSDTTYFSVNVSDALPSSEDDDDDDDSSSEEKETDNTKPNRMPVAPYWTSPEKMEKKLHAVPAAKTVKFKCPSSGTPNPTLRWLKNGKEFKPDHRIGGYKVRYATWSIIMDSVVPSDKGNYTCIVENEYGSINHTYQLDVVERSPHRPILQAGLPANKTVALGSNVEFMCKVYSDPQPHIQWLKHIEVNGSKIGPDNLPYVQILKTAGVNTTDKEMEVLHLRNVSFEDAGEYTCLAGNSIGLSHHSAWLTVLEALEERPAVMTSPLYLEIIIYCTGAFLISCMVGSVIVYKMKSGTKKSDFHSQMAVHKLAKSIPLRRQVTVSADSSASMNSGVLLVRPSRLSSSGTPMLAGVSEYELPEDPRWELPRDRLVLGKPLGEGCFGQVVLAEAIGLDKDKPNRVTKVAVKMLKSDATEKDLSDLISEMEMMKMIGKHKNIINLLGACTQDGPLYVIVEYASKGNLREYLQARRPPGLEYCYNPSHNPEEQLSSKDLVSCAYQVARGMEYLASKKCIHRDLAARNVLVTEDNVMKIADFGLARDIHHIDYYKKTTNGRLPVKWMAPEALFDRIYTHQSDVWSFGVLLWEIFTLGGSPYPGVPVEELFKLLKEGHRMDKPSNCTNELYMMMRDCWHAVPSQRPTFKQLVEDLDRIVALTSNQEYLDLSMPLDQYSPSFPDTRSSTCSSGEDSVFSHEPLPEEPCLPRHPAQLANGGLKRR
Series [4] deals with MDA-MB-453. Put plainly: Antiproliferative activity against human MDA-MB-453 cells harboring FGFR4 Y367C mutant after 72 hrs by CCK8 assay. The following applies: MDA-MB-453, 72 h. (In general: Tetrazolium assays rely on reduction of a dye to a coloured formazan, in cell work by metabolically active cells.)
A further series has as its system MDA-MB-231. Put plainly: Antiproliferative activity against human MDA-MB-231 cells expressing low levels of FGFR4 after 72 hrs by CCK8 assay. The following applies: MDA-MB-231, 72 h.
The test system of a further series is MCF7. Put plainly: Antiproliferative activity against human MCF7 cells expressing low levels of FGFR4 after 72 hrs by CCK8 assay. To be noted: MCF7, 72 h.
For series [5], the target named is G protein-coupled receptor kinase 4 (Homo sapiens) (UniProt P32298). Briefly: Inhibition of human GRK4 at 1 uM after 1 hr by KINOMEscan assay relative to control. The essentials: (§1)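 Kinome-wide competition binding screen across 468 kinases, with compound at 1.0 µM.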
Sequence of G protein-coupled receptor kinase 4 (Homo sapiens) (P32298 whole entry, looked up): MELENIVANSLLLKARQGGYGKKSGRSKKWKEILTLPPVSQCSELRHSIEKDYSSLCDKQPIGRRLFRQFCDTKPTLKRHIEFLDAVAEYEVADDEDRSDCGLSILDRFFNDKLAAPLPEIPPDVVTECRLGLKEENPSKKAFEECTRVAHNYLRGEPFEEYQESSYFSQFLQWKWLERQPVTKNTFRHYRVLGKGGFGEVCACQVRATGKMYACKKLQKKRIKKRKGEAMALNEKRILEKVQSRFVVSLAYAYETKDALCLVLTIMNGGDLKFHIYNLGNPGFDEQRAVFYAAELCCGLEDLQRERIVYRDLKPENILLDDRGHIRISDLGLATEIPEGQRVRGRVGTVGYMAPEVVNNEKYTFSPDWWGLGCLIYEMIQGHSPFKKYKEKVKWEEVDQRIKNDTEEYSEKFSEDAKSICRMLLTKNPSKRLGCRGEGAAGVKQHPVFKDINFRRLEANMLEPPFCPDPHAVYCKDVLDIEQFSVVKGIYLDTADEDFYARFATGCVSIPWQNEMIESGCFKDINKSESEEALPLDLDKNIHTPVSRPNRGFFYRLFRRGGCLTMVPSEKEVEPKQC
Series [6] has as its target T1, Fibroblast growth factor receptor 4 (Homo sapiens, UniProt P22455). Put plainly: Binding affinity to ATP binding site of human FGFR4 after 1 hr by qPCR method. The gist of the method: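 The Kd for FGFR4 was measured in an active-site-dependent competition binding assay against the ATP-binding site.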
Target sequence in this assay (P22455 whole entry): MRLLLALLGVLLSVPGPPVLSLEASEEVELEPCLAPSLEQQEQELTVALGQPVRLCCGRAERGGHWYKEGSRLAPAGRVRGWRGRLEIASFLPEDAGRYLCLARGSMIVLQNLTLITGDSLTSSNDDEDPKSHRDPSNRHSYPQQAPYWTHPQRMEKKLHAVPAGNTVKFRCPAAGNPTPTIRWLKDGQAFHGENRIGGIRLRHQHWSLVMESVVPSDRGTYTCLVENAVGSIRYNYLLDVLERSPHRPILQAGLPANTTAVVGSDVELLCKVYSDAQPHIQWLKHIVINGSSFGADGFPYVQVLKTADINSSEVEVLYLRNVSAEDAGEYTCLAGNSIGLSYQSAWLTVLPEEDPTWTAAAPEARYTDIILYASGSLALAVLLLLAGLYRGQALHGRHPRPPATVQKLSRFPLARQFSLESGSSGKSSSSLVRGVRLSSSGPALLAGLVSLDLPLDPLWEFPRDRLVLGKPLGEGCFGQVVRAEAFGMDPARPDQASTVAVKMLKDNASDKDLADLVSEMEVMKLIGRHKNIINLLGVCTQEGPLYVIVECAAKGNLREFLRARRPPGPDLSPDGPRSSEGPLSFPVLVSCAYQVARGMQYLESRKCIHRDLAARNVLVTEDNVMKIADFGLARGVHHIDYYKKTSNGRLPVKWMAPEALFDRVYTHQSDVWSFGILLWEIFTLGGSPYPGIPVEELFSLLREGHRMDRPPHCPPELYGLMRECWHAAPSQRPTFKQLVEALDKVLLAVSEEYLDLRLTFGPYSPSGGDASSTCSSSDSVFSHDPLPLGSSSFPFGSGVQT
(Real-time PCR tracks product formation cycle by cycle.)

Series [7] has as its target SRSF protein kinase 3 (Homo sapiens) (UniProt Q9UPE1). Briefly: Inhibition of human SRSF protein kinase 3 at 1 uM after 1 hr by KINOMEscan assay relative to control. The essentials: as §1
Series [8] has as its target T1, Fibroblast growth factor receptor 4. Briefly: Inhibition of His-tagged cytoplasmic recombinant human FGFR4 ([…] residues) expressed in baculovirus expression system using Tyr 4 peptide as substrate incubated for 1 hr by FRET-based Z'-Lyte assay.
Target sequence in this assay (P22455 whole entry): as above
The test system of series [9] is MDA-MB-453. Put plainly: Induction of apoptosis in human MDA-MB-453 cells after 48 hrs by annexin V/[…] staining-based flow cytometric method. It counts as functional, cell-based. On the technique in general: Flow cytometry measures light scatter and fluorescence of single cells or particles in a stream.
The test system of series [10] is MDA-MB-453. Put plainly: Effect on total AKT levels in human MDA-MB-453 cells at 3 to 300 nM after 4 hrs by Western blot method. The following applies: mda-mb-453, 4 h, 0.3 µM. It counts as ADME, cell-based. The essentials:
(§2)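 MDA-MB-453 cells (FGFR4 Y367C) were treated with or without compound for 4 h at the indicated concentrations. Cells were then harvested, and total and phosphorylated FGFR4, FRS2, ERK1/2 and Akt were read by Western blot.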

Series [11] has as its target Calcium/calmodulin-dependent protein kinase type 1D (Homo sapiens) (UniProt Q8IU85). Put plainly: Inhibition of human CAMK1D at 1 uM after 1 hr by KINOMEscan assay relative to control. The essentials:
as §1

Series [12] addresses T1, Fibroblast growth factor receptor 4. To be noted: 1 uM.
Target sequence in this assay (P22455 22-802 limits assumed): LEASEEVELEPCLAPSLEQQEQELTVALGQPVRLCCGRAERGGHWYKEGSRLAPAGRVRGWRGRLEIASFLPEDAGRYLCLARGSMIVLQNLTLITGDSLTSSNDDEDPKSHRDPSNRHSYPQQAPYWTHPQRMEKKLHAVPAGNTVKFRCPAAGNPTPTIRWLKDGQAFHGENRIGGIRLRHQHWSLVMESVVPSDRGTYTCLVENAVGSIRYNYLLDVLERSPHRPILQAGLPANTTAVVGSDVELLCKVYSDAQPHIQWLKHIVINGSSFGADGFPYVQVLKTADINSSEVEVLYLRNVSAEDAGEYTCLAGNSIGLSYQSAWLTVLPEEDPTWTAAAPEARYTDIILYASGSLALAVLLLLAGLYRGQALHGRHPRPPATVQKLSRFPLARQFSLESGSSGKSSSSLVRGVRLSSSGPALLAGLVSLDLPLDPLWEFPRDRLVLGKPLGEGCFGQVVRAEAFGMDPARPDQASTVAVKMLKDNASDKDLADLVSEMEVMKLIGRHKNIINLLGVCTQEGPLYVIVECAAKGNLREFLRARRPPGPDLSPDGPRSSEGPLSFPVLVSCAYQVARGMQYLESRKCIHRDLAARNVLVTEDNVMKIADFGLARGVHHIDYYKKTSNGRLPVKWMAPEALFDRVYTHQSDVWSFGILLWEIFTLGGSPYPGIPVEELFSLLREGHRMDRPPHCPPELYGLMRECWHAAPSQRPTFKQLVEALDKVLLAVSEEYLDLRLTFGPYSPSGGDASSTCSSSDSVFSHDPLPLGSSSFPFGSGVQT
Series [13] deals with MDA-MB-453. Briefly: Effect on total FRS2 levels in human MDA-MB-453 cells at 3 to 300 nM after 4 hrs by Western blot method. It counts as ADME, cell-based. To be noted: mda-mb-453, 4 h, 0.3 µM. The gist of the method: as §2
The test system of series [14] is MDA-MB-453. Briefly: Effect on total ERK1/2 levels in human MDA-MB-453 cells at 3 to 300 nM after 4 hrs by Western blot method. In kind it is ADME, cell-based. To be noted: mda-mb-453, 4 h, 0.3 µM. The gist of the method:
as §2

Usually pIC50 stands for the negative decadic logarithm of the IC50, by convention in mol/L. The term inhibition denotes the change of the read-out against control, counted positive when it falls. Usually pKd stands for the Kd on a negative log10 scale, so that one unit is a factor of ten.

pIC50, pKd: −log10 of the molar value.

Sequence of Fibroblast growth factor receptor 3 (P22607 whole entry, the tested form may be a part): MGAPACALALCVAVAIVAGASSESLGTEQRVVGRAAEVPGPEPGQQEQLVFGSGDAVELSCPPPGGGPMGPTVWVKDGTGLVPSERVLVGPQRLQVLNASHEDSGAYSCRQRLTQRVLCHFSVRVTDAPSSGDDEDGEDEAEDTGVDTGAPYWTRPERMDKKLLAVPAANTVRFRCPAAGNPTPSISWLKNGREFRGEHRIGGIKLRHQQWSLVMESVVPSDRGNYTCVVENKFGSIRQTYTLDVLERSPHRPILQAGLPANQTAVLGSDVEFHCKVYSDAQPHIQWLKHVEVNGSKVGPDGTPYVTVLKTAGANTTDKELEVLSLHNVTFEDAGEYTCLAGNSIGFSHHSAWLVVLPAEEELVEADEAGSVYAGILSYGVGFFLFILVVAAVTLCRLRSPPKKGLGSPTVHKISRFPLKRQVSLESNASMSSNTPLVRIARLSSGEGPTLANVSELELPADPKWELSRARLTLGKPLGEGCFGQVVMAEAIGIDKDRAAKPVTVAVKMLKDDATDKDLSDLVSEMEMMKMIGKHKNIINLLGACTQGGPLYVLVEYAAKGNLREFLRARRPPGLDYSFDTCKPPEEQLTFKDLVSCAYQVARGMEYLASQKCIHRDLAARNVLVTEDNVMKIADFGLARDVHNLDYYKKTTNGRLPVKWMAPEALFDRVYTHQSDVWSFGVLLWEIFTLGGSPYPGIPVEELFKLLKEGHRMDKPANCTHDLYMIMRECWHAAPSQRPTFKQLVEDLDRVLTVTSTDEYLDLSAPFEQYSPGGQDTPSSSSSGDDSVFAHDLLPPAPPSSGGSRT
Sequence of Calcium/calmodulin-dependent protein kinase type 1D (Homo sapiens) (Q8IU85 whole entry, looked up): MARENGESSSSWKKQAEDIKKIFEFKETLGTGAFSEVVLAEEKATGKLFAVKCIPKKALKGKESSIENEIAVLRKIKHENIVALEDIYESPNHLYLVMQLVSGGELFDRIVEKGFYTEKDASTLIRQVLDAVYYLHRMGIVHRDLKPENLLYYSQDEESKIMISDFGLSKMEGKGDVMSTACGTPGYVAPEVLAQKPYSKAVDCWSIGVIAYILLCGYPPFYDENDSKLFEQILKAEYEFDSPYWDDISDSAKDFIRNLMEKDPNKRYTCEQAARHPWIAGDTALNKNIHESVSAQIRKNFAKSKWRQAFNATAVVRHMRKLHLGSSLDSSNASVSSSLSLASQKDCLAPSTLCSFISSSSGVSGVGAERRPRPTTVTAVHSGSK

On to `C=CC(=O)Nc1cccc(Cl)c1Nc1ncc(OC(C)c2c(Cl)c(OC)cc(OC)c2Cl)cn1` (stereo not given), for which the pIC50 in series [1] and in [2] was under 5.00 throughout.
With `C=CC(=O)Nc1cccc(Cl)c1Nc1ncc(OCc2c(Cl)ccc(OC)c2Cl)cn1`, the pIC50 in series [1] and in series [2] was under 5.00 each time.
As to `C=CC(=O)Nc1cccc(Cl)c1Nc1ncc(OCc2cc(OC)cc(OC)c2Cl)cn1`, the pIC50 in [1] and in [2] was under 5.00 in each case.
`C=CC(=O)Nc1cccc(Cl)c1Nc1ncc(OCc2cc(OC)ccc2Cl)cn1`: the negative logarithm of the IC50 (pIC50) in [1] and in [2] was under 5.00 each time.
As to `C=CC(=O)Nc1cccc(OCC)c1Nc1ncc(OCc2c(Cl)c(OC)cc(OC)c2Cl)cn1`, the pIC50 in [1], in series [2] and in series [3] was under 5.00 each time.
Turning to `C=CC(=O)Nc1cccc(C)c1Nc1ncc(OCc2c(Cl)c(OC)cc(OC)c2Cl)cn1`, the figures for the negative logarithm of the IC50 (pIC50) in the series on MDA-MB-453 [4], with MDA-MB-231 and in the series with MCF7 were 6.66, under 5.00 and under 5.00, respectively.
For the molecule `C=CC(=O)Nc1cc(C(F)(F)F)cc(Cl)c1Nc1ncc(OCc2c(Cl)c(OC)cc(OC)c2Cl)cn1`, the negative logarithm of the IC50 (pIC50) in series [1], in [2] and in [3] was under 5.00 throughout.
`C=CC(=O)Nc1cccc(F)c1Nc1ncc(OCc2c(Cl)c(OC)cc(OC)c2Cl)cn1`: the pIC50 was 5.37 in series [1] and 6.40 in series [2].
As for `C=CC(=O)Nc1cccc(C)c1Nc1ncc2cc(-c3c(Cl)c(OC)cc(OC)c3Cl)ccc2n1`, the pIC50 in series [1] was 6.61; with MDA-MB-453 [4], 6.49; in the series on MDA-MB-231 it was 5.42; in the series with MCF7, 5.63; in [3], 6.62.
Consider `C=CC(=O)Nc1cccc(Cl)c1Nc1ncc(OCc2cc(OC)cc(OC)c2)cn1`, for which the negative-log IC50 (pIC50) in series [1] and in series [2] was under 5.00 each time.
Take `C=CC(=O)Nc1cccc(OC(C)C)c1Nc1ncc(OCc2c(Cl)c(OC)cc(OC)c2Cl)cn1`: the negative-log IC50 (pIC50) in [1], in series [2] and in series [3] was under 5.00 throughout.
Consider `C=CC(=O)Nc1cc(Cl)cc(Cl)c1Nc1ncc(OCc2c(Cl)c(OC)cc(OC)c2Cl)cn1`, for which the negative logarithm of the IC50 (pIC50) was under 5.00 in [1]; 6.06 in the series with MDA-MB-453 [4]; under 5.00 in [2]; under 5.00 in the series on MDA-MB-231; under 5.00 in the series with MCF7.
For the molecule `C=CC(=O)Nc1ccccc1Nc1ncc(OCc2c(Cl)c(OC)cc(OC)c2Cl)cn1`, the results for the negative-log IC50 (pIC50) in [1] and in series [2] were 5.92 and 6.51, respectively.
Regarding `C=CC(=O)Nc1cc(F)cc(Cl)c1Nc1ncc(OCc2c(Cl)c(OC)cc(OC)c2Cl)cn1`, the inhibition in [5] was 92.8%; in [7], 88%; in series [11], 94.7%; in series [12] it was 99.5%. In addition, the pKd in series [6] was 8.48. In addition, the pIC50 in series [8] was 8.59; in [1], under 5.00; in the series with MDA-MB-453 [4] it was 6.42; in series [2], under 5.00; in the series on MDA-MB-231 it was under 5.00; in the series with MCF7, under 5.00. The negative-log IC50 (pIC50) in series [3] is under 5.00. Besides, the Activity result with MDA-MB-453 [9] was “Dose-dependent effect”; with MDA-MB-453 [10], “Non-Toxic”; in the series on MDA-MB-453 [13], “Non-Toxic”; in the series on MDA-MB-453 [14] it was “Non-Toxic”.
As to `C=CC(=O)Nc1cccc(Cl)c1Nc1ncc(OCc2c(Cl)cccc2Cl)cn1`, the pIC50 in series [1], in [2] and in series [3] was under 5.00 throughout.
For the molecule `C=CC(=O)Nc1cc(C)ccc1Nc1ncc(OCc2c(Cl)c(OC)cc(OC)c2Cl)cn1`, the negative-log IC50 (pIC50) in series [1] and in series [2] was under 5.00 in each case.
For `C=CC(=O)Nc1cccc(Cl)c1Nc1ncc(OCc2ccccc2Cl)cn1`, the pIC50 in [1], in [2] and in [3] was under 5.00 each time.
Consider `C=CC(=O)Nc1cccc(CC)c1Nc1ncc(OCc2c(Cl)c(OC)cc(OC)c2Cl)cn1`, for which the pIC50 in series [1] and in series [2] was under 5.00 throughout.
Regarding `C=CC(=O)Nc1ccc(C)cc1Nc1ncc(OCc2c(Cl)c(OC)cc(OC)c2Cl)cn1`, the pIC50 in series [1] and in series [2] was under 5.00 each time.
For `C=CC(=O)Nc1cccc(Cl)c1Nc1ncc(OCc2c(Cl)c(OC)cc(OC)c2Cl)cn1`, the pIC50 in series [1] is under 5.00; with MDA-MB-453 [4], 6.19; in [2], under 5.00; in the series with MDA-MB-231 it was under 5.00; in the series with MCF7 it was under 5.00.
As to `C=CC(=O)Nc1cccc(C(F)(F)F)c1Nc1ncc(OCc2c(Cl)c(OC)cc(OC)c2Cl)cn1`, the pIC50 in [1], in series [2] and in [3] was under 5.00 in each case.
As to `C=CC(=O)Nc1cccc(C)c1Nc1ncc(NCc2c(Cl)c(OC)cc(OC)c2Cl)cn1`, the pIC50 in series [1] and in [2] was under 5.00 in each case.
On to `C=CC(=O)Nc1cccc(OC)c1Nc1ncc(OCc2c(Cl)c(OC)cc(OC)c2Cl)cn1`, for which the pIC50 is under 5.00 in series [1]; 6.68 in the series with MDA-MB-453 [4]; under 5.00 in series [2]; 5.67 in the series with MDA-MB-231; 5.93 with MCF7.
Regarding `C=CC(=O)Nc1cccc(Cl)c1Nc1ncc(OCc2cccc(OC)c2Cl)cn1`, the pIC50 in [1] and in [2] was under 5.00 throughout.
Turning to `CCC(=O)Nc1cccc(Cl)c1Nc1ncc(OCc2c(Cl)c(OC)cc(OC)c2Cl)cn1`, the negative logarithm of the IC50 (pIC50) in series [8], in series [1] and in series [2] was under 5.00 in each case.
Consider `C=CC(=O)Nc1cccc(Cl)c1Nc1ncc(OCc2cccc(OC)c2)cn1`, for which the negative-log IC50 (pIC50) in series [1], in series [2] and in series [3] was under 5.00 throughout.
As for `C=CC(=O)Nc1c(C)cccc1Nc1ncc(OCc2c(Cl)c(OC)cc(OC)c2Cl)cn1`, the pIC50 in [8], in series [1] and in series [2] was under 5.00 in each case.
